Structures are written as SMILES. Square brackets hold non-standard residues; d marks the D form. Peptide text beside a SMILES is read from it. * marks the point of attachment. AspCH2OCO(5-Me-thien-2-yl) = Cc1ccc(C(=O)OCC(=O)[C@H](CC(=O)O)N*)s1; Phe(F5) = N[C@@H](Cc1c(F)c(F)c(F)c(F)c1F)C(=O)O; X5 = Cc1cccc(C)c1C(=O)OCC(=O)[C@@H](CC(=O)O)N*; X4 = Cc1ccc(C(=O)OCC(=O)[C@@H](CC(=O)O)N*)s1; X2 = O=C(CCOCCOCCOCCOCCn1cc(CCCF)nn1)*; d(β3hL) = CC(C)C[C@@H](N)CC(=O)O; 3Pal = N[C@@H](Cc1cccnc1)C(=O)O; d3Pal = N[C@H](Cc1cccnc1)C(=O)O; X3 = O=C(CCCc1cn(CCF)nn1)*; X1 = O=C(Cn1cc(CCCF)nn1)*; Ahx = NCCCCCC(=O)O

Common to all, as to experiment: Biochemical inhibition assay, kinact/Ki with AMAC substrate
One test addresses T1, caspase-10 (Homo sapiens, UniProt Q92851).
T1 sequence (Q92851 220-415 limits assumed): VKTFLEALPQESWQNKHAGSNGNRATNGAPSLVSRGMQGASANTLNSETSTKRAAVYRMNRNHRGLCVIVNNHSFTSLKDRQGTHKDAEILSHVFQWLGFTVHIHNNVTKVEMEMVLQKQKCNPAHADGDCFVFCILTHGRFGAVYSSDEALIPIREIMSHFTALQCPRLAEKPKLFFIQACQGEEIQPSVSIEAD
T1 sequence (Q92851 416-521 limits assumed): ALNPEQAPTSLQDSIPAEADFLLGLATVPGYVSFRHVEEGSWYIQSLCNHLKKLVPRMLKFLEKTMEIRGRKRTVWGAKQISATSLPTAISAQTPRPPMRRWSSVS
The following applies: read-out: kinact/Ki C10. Summed up: (§1)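 Caspase-8 (25 nM), caspase-9 (100 nM) and caspase-10 (20 nM) used Ac-IETD-AMAC; caspase-9 and caspase-10 buffers also had 0.7 M sodium citrate. Caspase-6 (25 nM) used Ac-VEID-AMAC. Fluorescence (ex 320/em 460) was read immediately, and progress curves were fit for kinact and Ki.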

The next test deals with caspase-8 (Homo sapiens, UniProt Q14790). To be noted: read-out: kinact/Ki C8. Put shortly:
as §1

The target in another test is T2, caspase-3 (Homo sapiens, UniProt P42574).
T2 sequence (P42574 29-175 limits assumed): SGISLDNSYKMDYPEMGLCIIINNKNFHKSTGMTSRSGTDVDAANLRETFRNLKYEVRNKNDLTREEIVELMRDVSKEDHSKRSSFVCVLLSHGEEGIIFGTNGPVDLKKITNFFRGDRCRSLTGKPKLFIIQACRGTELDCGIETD
T2 sequence (P42574 176-277 limits assumed): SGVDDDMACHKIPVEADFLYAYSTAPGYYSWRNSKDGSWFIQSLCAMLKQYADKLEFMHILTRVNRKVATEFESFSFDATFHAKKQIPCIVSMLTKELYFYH
The following applies: for kinact/KI: read-out: kinact/Ki C3. Summed up:
(§2)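 Continuous fluorogenic inactivation assay with Ac-DEVD-AMAC at 100 μM final. Final enzyme concentrations were 1 nM caspase-3 and 5 nM caspase-7. Enzyme was added to substrate plus inhibitor, and fluorescence (ex 320/em 460) was read immediately. Progress curves were fit to F = -[v₀(1-exp(-kobst))/kobs-Fmax] to give kinact and Ki.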

Another test deals with T3, caspase-7 (Homo sapiens, UniProt P55210).
T3 sequence (P55210 24-198 limits assumed): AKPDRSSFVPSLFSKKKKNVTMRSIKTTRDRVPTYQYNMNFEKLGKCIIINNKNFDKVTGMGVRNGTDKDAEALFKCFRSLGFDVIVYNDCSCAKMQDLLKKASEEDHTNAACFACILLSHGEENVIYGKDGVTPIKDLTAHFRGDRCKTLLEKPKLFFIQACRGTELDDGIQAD
T3 sequence (P55210 207-303 limits assumed): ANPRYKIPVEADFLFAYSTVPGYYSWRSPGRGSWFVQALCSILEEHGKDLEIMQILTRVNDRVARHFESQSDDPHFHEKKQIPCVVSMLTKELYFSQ
The following applies: read-out: kinact/Ki C7. Put shortly:
as §2

The target in another test is T4, caspase-6 (Homo sapiens, UniProt P55212).
T4 sequence (P55212 24-179 limits assumed): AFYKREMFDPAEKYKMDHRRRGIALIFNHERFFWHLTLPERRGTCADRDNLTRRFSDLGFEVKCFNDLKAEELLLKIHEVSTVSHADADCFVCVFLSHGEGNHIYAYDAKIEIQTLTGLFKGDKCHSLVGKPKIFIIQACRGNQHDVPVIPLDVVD
T4 sequence (P55212 194-293 limits assumed): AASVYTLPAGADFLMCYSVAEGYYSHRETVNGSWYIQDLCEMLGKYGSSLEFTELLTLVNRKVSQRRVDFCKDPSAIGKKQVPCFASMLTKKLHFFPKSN
The following applies: read-out: kinact/Ki C6. Summed up: as §1

A further test concerns the target T5, caspase-9 (Homo sapiens, UniProt P55211).
T5 sequence (P55211 1-315 limits assumed): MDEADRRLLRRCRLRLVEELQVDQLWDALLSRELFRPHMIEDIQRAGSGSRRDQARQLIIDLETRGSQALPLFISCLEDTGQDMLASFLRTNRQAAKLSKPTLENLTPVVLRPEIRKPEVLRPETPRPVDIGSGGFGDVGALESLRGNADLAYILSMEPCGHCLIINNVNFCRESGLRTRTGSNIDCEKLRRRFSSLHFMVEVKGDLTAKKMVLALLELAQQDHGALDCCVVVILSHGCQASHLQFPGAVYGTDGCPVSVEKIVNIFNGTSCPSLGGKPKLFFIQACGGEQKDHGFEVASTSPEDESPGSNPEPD
T5 sequence (P55211 331-416 limits assumed): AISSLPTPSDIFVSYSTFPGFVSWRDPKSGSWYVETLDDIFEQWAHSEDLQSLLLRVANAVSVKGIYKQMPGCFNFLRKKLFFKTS
To be noted: read-out: kinact/Ki C9. Put shortly:
as §1

caspase-8, sequence (Q14790 217-374 limits assumed): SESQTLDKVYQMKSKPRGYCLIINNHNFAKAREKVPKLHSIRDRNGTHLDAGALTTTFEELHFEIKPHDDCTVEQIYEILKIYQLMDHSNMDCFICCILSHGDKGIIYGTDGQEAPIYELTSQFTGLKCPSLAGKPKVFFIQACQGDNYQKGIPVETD
caspase-8, sequence (Q14790 385-479 limits assumed): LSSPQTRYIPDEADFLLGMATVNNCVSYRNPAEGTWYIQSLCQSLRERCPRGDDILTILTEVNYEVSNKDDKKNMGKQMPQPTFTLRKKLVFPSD

Take `Cc1ccc(C(=O)OCC(=O)[C@H](CC(=O)O)NC(=O)[C@H](Cc2ccccc2)NC(=O)[C@H](Cc2c(F)c(F)c(F)c(F)c2F)NC(=O)[C@H](CC(=O)O)NC(=O)[C@H](Cc2cccnc2)NC(=O)CNC(=O)[C@H](CCC(=O)O)NC(=O)CNC(=O)Cn2cc(CCCF)nn2)s1` [Inhibitor 4, (3S,6S,9S,12S,15S,21S)-6-benzyl-12-(carboxymethyl)-21-(2-(2-(4-(3-fluoropropyl)-1H-1,2,3-triazol-1-yl)acetamido)acetamido)-3-(2-((5-methylthiophene-2-carbonyl)oxy)acetyl)-5,8,11,14,17,20-hexaoxo-9-((perfluorophenyl)methyl)-15-(pyridin-3-ylmethyl)-4,7,10,13,16,19-hexaazatetracosanedioic acid] (X1-GEG[3Pal]D[Phe(F5)]F-{AspCH2OCO(5-Me-thien-2-yl)}): the kinact/KI on caspase-10 worked out at 700 M⁻¹ s⁻¹; on caspase-8, 7200 M⁻¹ s⁻¹; at caspase-3, 863000 M⁻¹ s⁻¹; at caspase-7, 71400 M⁻¹ s⁻¹; on caspase-6 it was 200 M⁻¹ s⁻¹; at caspase-9, 800 M⁻¹ s⁻¹.
As to `Cc1cccc(C)c1C(=O)OCC(=O)[C@@H](CC(=O)O)NC(=O)[C@@H](Cc1ccccc1)NC(=O)C[C@@H](CC(C)C)NC(=O)[C@@H](CC(=O)O)NC(=O)[C@@H](Cc1cccnc1)NC(=O)CCCCCNC(=O)CCCCCNC(=O)CCCc1cn(CCF)nn1` [Inhibitor 3, (3R,6R,10R,13R,16R)-6-benzyl-13-(carboxymethyl)-3-(2-((2,6-dimethylbenzoyl)oxy)acetyl)-35-(1-(2-fluoroethyl)-1H-1,2,3-triazol-4-yl)-10-isobutyl-5,8,12,15,18,25,32-heptaoxo-16-(pyridin-3-ylmethyl)-4,7,11,14,17,24,31-heptaazapentatriacontanoic acid] ({X3-Ahx-Ahx}-[d3Pal][dD][d(β3hL)][dF]-X5), the kinact/KI at caspase-3 worked out at 206000 M⁻¹ s⁻¹; at caspase-7, 1000 M⁻¹ s⁻¹; at caspase-6 it was 5400 M⁻¹ s⁻¹.
Consider `Cc1ccc(C(=O)OCC(=O)[C@H](CC(=O)O)NC(=O)[C@H](Cc2ccccc2)NC(=O)[C@H](Cc2c(F)c(F)c(F)c(F)c2F)NC(=O)[C@H](CC(=O)O)NC(=O)[C@H](Cc2cccnc2)NC(=O)Cn2cc(CCCF)nn2)s1` [Inhibitor 8, (4S,7S,10S,13S,16S)-13-benzyl-7-(carboxymethyl)-1-(4-(3-fluoropropyl)-1H-1,2,3-triazol-1-yl)-16-(2-((5-methylthiophene-2-carbonyl)oxy)acetyl)-2,5,8,11,14-pentaoxo-10-((perfluorophenyl)methyl)-4-(pyridin-3-ylmethyl)-3,6,9,12,15-pentaazaoctadecan-18-oic acid] (X1-[3Pal]D[Phe(F5)]F-{AspCH2OCO(5-Me-thien-2-yl)}), for which the kinact/KI was 700 M⁻¹ s⁻¹ on caspase-10; 5600 M⁻¹ s⁻¹ at caspase-8; 549000 M⁻¹ s⁻¹ at caspase-3; 61000 M⁻¹ s⁻¹ on caspase-7; 400 M⁻¹ s⁻¹ at caspase-9.
On to `Cc1ccc(C(=O)OCC(=O)[C@H](CC(=O)O)NC(=O)[C@H](Cc2ccccc2)NC(=O)[C@H](Cc2c(F)c(F)c(F)c(F)c2F)NC(=O)[C@H](CC(=O)O)NC(=O)[C@H](Cc2cccnc2)NC(=O)CNC(=O)CNC(=O)CNC(=O)Cn2cc(CCCF)nn2)s1` [Inhibitor 7, (13S,16S,19S,22S,25S)-22-benzyl-16-(carboxymethyl)-1-(4-(3-fluoropropyl)-1H-1,2,3-triazol-1-yl)-25-(2-((5-methylthiophene-2-carbonyl)oxy)acetyl)-2,5,8,11,14,17,20,23-octaoxo-19-((perfluorophenyl)methyl)-13-(pyridin-3-ylmethyl)-3,6,9,12,15,18,21,24-octaazaheptacosan-27-oic acid] (X1-GGG[3Pal]D[Phe(F5)]F-{AspCH2OCO(5-Me-thien-2-yl)}), for which the kinact/KI came out at 1000 M⁻¹ s⁻¹ on caspase-10; 15200 M⁻¹ s⁻¹ at caspase-8; 1.62e+06 M⁻¹ s⁻¹ at caspase-3; 117000 M⁻¹ s⁻¹ at caspase-7; 300 M⁻¹ s⁻¹ on caspase-6; 700 M⁻¹ s⁻¹ on caspase-9. In addition, the “inactivation rate on caspase-3 as compared to caspase-7” value on caspase-3 (ratio of kinact/Ki) was 14 times.
As for `Cc1ccc(C(=O)OCC(=O)[C@H](CC(=O)O)NC(=O)[C@H](Cc2ccccc2)NC(=O)[C@H](Cc2c(F)c(F)c(F)c(F)c2F)NC(=O)[C@H](CC(=O)O)NC(=O)[C@H](Cc2cccnc2)NC(=O)CCCCCNC(=O)Cn2cc(CCCF)nn2)s1` [Inhibitor 6, (11S,14S,17S,20S,23S)-20-benzyl-14-(carboxymethyl)-1-(4-(3-fluoropropyl)-1H-1,2,3-triazol-1-yl)-23-(2-((5-methylthiophene-2-carbonyl)oxy)acetyl)-2,9,12,15,18,21-hexaoxo-17-((perfluorophenyl)methyl)-11-(pyridin-3-ylmethyl)-3,10,13,16,19,22-hexaazapentacosan-25-oic acid] ({X1-Ahx}-[3Pal]D[Phe(F5)]F-{AspCH2OCO(5-Me-thien-2-yl)}), the kinact/KI was 900 M⁻¹ s⁻¹ on caspase-10; 7700 M⁻¹ s⁻¹ on caspase-8; 851000 M⁻¹ s⁻¹ on caspase-3; 108000 M⁻¹ s⁻¹ on caspase-7; 200 M⁻¹ s⁻¹ on caspase-6; 900 M⁻¹ s⁻¹ at caspase-9.
In the case of `Cc1ccc(C(=O)OCC(=O)[C@H](CC(=O)O)NC(=O)[C@H](Cc2ccccc2)NC(=O)[C@H](Cc2c(F)c(F)c(F)c(F)c2F)NC(=O)[C@H](CC(=O)O)NC(=O)[C@H](Cc2cccnc2)NC(=O)CCOCCOCCOCCOCCn2cc(CCCF)nn2)s1` [Inhibitor 5, (17S,20S,23S,26S,29S)-26-benzyl-20-(carboxymethyl)-1-(4-(3-fluoropropyl)-1H-1,2,3-triazol-1-yl)-29-(2-((5-methylthiophene-2-carbonyl)oxy)acetyl)-15,18,21,24,27-pentaoxo-23-((perfluorophenyl)methyl)-17-(pyridin-3-ylmethyl)-3,6,9,12-tetraoxa-16,19,22,25,28-pentaazahentriacontan-31-oic acid] (X2-[3Pal]D[Phe(F5)]F-{AspCH2OCO(5-Me-thien-2-yl)}), the kinact/KI on caspase-10 stood at 600 M⁻¹ s⁻¹; on caspase-8, 13500 M⁻¹ s⁻¹; on caspase-3, 1.25e+06 M⁻¹ s⁻¹; on caspase-7, 106000 M⁻¹ s⁻¹; on caspase-6, 300 M⁻¹ s⁻¹; at caspase-9, 1000 M⁻¹ s⁻¹.
Regarding `Cc1ccc(C(=O)OCC(=O)[C@@H](CC(=O)O)NC(=O)[C@@H](Cc2ccccc2)NC(=O)C[C@@H](CC(C)C)NC(=O)[C@@H](CC(=O)O)NC(=O)[C@@H](Cc2cccnc2)NC(=O)CCCCCNC(=O)CCCCCNC(=O)CCCc2cn(CCF)nn2)s1` [Inhibitor 1, (3R,6R,10R,13R,16R)-6-benzyl-13-(carboxymethyl)-35-(1-(2-fluoroethyl)-1H-1,2,3-triazol-4-yl)-10-isobutyl-3-(2-((5-methylthiophene-2-carbonyl)oxy)acetyl)-5,8,12,15,18,25,32-heptaoxo-16-(pyridin-3-ylmethyl)-4,7,11,14,17,24,31-heptaazapentatriacontanoic acid] ({X3-Ahx-Ahx}-[d3Pal][dD][d(β3hL)][dF]-X4), the kinact/KI at caspase-3 is 73500 M⁻¹ s⁻¹; at caspase-7 it was 200 M⁻¹ s⁻¹; on caspase-6, 200 M⁻¹ s⁻¹.
